Data reported in publication PMC3048920 (Clinical cancer research : an official journal of the …, 2011).

Assays:
[1] = test system: patients with advanced solid malignancies; experiment: Phase I dose escalation: dose-limiting toxicities and maximum tolerated dose; assay type: in vivo; details: for Even ts, n/N: DLT events, cycle 1
[2] = test system: patients with advanced solid malignancies; experiment: Treatment-related adverse events and laboratory abnormalities; assay type: in vivo
[3] = test system: Ki67 and pERK1/2 (pMAPK) in skin biopsies; experiment: Skin biopsy pharmacodynamic biomarkers by immunohistochemistry; assay type: in vivo, human; details: with increased dose, Cmax, AUCtau and Ctrough; baseline vs cycle 1 day 14; P < 0.05
[4] = test system: advanced malignant solid tumors; experiment: Tumor response; assay type: in vivo, human
NSCLC = experiment: Tumor response in NSCLC patients, correlated with tumor genotype; assay type: in vivo, human
How it was run: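 NSCLC patients treated with oral once-daily test compound had tumors assessed by RECIST v1.0 at baseline, every two cycles and at end of treatment. Response was related to genotype. Archived tumor, or a fresh baseline biopsy where feasible, was tested for EGFR and KRAS mutations and EGFR/HER2 copy number by site laboratories, Pfizer or Genzyme.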

[5] = human, in vivo
[6] = Schedule A (n = 111), treatment-related, all cycles
[7] = Schedule B (n = 10), treatment-related, all cycles
[8] = EGFR Exon 19 deletion, 17 patients
[9] = EGFR Exon 19 deletion/T790M, 4 patients
[10] = EGFR Exon 20 insertion, 6 patients (one not evaluable)
[11] = EGFR mutation unknown, 12 patients (one not evaluable)
[12] = EGFR wild type, 12 patients (one not evaluable)

COc1cc2ncnc(Nc3ccc(F)c(Cl)c3)c2cc1NC(=O)/C=C/CN1CCCCC1 [PF299804]
total number of DLTs, share of treated patients ([1]; 45 mg including loading-dose cohort, four of 71 treated patients): 6%
total number of DLTs, share of treated patients ([1]; 45 mg, two of 52 treated patients): 4%
Even ts, n/N ([1]; Schedule A, 0.5 mg/day): 0/3
Even ts, n/N ([1]; Schedule A, 1 mg/day): 0/3
Even ts, n/N ([1]; Schedule A, 2 mg/day): 0/3
Even ts, n/N ([1]; Schedule A, 4 mg/day): 0/5
Even ts, n/N ([1]; Schedule A, 8 mg/day): 0/3
Even ts, n/N ([1]; Schedule A, 16 mg/day): 0/4
Even ts, n/N ([1]; Schedule A, 30 mg/day): 1/13
Even ts, n/N ([1]; Schedule A, 45 mg/day (loading dose)): 2/19
Even ts, n/N ([1]; Schedule A, 45 mg/day): 2/52
Even ts, n/N ([1]; Schedule A, 60 mg/day): 3/6
Even ts, n/N ([1]; Schedule B, 60 mg/day): 1/10
maximum tolerated dose (MTD) ([1]; continuous once-daily dosing): 45 mg/day
Anorexia, Grade 1, n (%) [2, 6]: 12 (10.8) n (%)
Anorexia, Grade 2, n (%) [2, 6]: 9 (8.1) n (%)
Anorexia, Grade 3, n (%) [2, 6]: 2 (1.8) n (%)
Anorexia, Total, n (%) [2, 6]: 23 (20.7) n (%)
Dermatitis acneiform, Grade 1, n (%) [2, 6]: 11 (9.9) n (%)
Dermatitis acneiform, Grade 2, n (%) [2, 6]: 3 (2.7) n (%)
Dermatitis acneiform, Grade 3, n (%) [2, 6]: 6 (5.4) n (%)
Dermatitis acneiform, Total, n (%) [2, 6]: 20 (18.0) n (%)
Diarrhea, Grade 1, n (%) [2, 6]: 43 (38.7) n (%)
Diarrhea, Grade 2, n (%) [2, 6]: 20 (18.0) n (%)
Diarrhea, Grade 3, n (%) [2, 6]: 11 (9.9) n (%)
Diarrhea, Total, n (%) [2, 6]: 74 (66.7) n (%)
Dry skin, Grade 1, n (%) [2, 6]: 29 (26.1) n (%)
Dry skin, Grade 2, n (%) [2, 6]: 1 (0.9) n (%)
Dry skin, Grade 3, n (%) [2, 6]: 0 n (%)
Dry skin, Total, n (%) [2, 6]: 30 (27.0) n (%)
Fatigue, Grade 1, n (%) [2, 6]: 20 (18.0) n (%)
Fatigue, Grade 2, n (%) [2, 6]: 15 (13.5) n (%)
Fatigue, Grade 3, n (%) [2, 6]: 3 (2.7) n (%)
Fatigue, Total, n (%) [2, 6]: 38 (34.2) n (%)
Nausea, Grade 1, n (%) [2, 6]: 28 (25.2) n (%)
Nausea, Grade 2, n (%) [2, 6]: 7 (6.3) n (%)
Nausea, Grade 3, n (%) [2, 6]: 1 (0.9) n (%)
Nausea, Total, n (%) [2, 6]: 36 (32.4) n (%)
Rash, Grade 1, n (%) [2, 6]: 30 (27.0) n (%)
Rash, Grade 2, n (%) [2, 6]: 16 (14.4) n (%)
Rash, Grade 3, n (%) [2, 6]: 4 (3.6) n (%)
Rash, Total, n (%) [2, 6]: 50 (45.0) n (%)
Stomatitis, Grade 1, n (%) [2, 6]: 17 (15.3) n (%)
Stomatitis, Grade 2, n (%) [2, 6]: 9 (8.1) n (%)
Stomatitis, Grade 3, n (%) [2, 6]: 4 (3.6) n (%)
Stomatitis, Total, n (%) [2, 6]: 30 (27.0) n (%)
Vomiting, Grade 1, n (%) [2, 6]: 14 (12.6) n (%)
Vomiting, Grade 2, n (%) [2, 6]: 3 (2.7) n (%)
Vomiting, Grade 3, n (%) [2, 6]: 1 (0.9) n (%)
Vomiting, Total, n (%) [2, 6]: 18 (16.2) n (%)
Alopecia, Grade 1, n (%) [2, 7]: 2 (20.0) n (%)
Alopecia, Grade 2, n (%) [2, 7]: 0 n (%)
Alopecia, Grade 3, n (%) [2, 7]: 0 n (%)
Alopecia, Total, n (%) [2, 7]: 2 (20.0) n (%)
Anorexia, Grade 1, n (%) [2, 7]: 0 n (%)
Anorexia, Grade 2, n (%) [2, 7]: 3 (30.0) n (%)
Anorexia, Grade 3, n (%) [2, 7]: 0 n (%)
Anorexia, Total, n (%) [2, 7]: 3 (30.0) n (%)
Dermatitis acneiform, Grade 1, n (%) [2, 7]: 0 n (%)
Dermatitis acneiform, Grade 2, n (%) [2, 7]: 3 (30.0) n (%)
Dermatitis acneiform, Grade 3, n (%) [2, 7]: 0 n (%)
Dermatitis acneiform, Total, n (%) [2, 7]: 3 (30.0) n (%)
Diarrhea, Grade 1, n (%) [2, 7]: 2 (20.0) n (%)
Diarrhea, Grade 2, n (%) [2, 7]: 5 (50.0) n (%)
Diarrhea, Grade 3, n (%) [2, 7]: 2 (20.0) n (%)
Diarrhea, Total, n (%) [2, 7]: 9 (90.0) n (%)
Dry eye, Grade 1, n (%) [2, 7]: 1 (10.0) n (%)
Dry eye, Grade 2, n (%) [2, 7]: 2 (20.0) n (%)
Dry eye, Grade 3, n (%) [2, 7]: 0 n (%)
Dry eye, Total, n (%) [2, 7]: 3 (30.0) n (%)
Dry skin, Grade 1, n (%) [2, 7]: 1 (10.0) n (%)
Dry skin, Grade 2, n (%) [2, 7]: 2 (20.0) n (%)
Dry skin, Grade 3, n (%) [2, 7]: 0 n (%)
Dry skin, Total, n (%) [2, 7]: 3 (30.0) n (%)
Eye pain, Grade 1, n (%) [2, 7]: 2 (20.0) n (%)
Eye pain, Grade 2, n (%) [2, 7]: 0 n (%)
Eye pain, Grade 3, n (%) [2, 7]: 0 n (%)
Eye pain, Total, n (%) [2, 7]: 2 (20.0) n (%)
Fatigue, Grade 1, n (%) [2, 7]: 0 n (%)
Fatigue, Grade 2, n (%) [2, 7]: 3 (30.0) n (%)
Fatigue, Grade 3, n (%) [2, 7]: 1 (10.0) n (%)
Fatigue, Total, n (%) [2, 7]: 4 (40.0) n (%)
Nausea, Grade 1, n (%) [2, 7]: 1 (10.0) n (%)
Nausea, Grade 2, n (%) [2, 7]: 2 (20.0) n (%)
Nausea, Grade 3, n (%) [2, 7]: 1 (10.0) n (%)
Nausea, Total, n (%) [2, 7]: 4 (40.0) n (%)
Pruritus, Grade 1, n (%) [2, 7]: 2 (20.0) n (%)
Pruritus, Grade 2, n (%) [2, 7]: 0 n (%)
Pruritus, Grade 3, n (%) [2, 7]: 0 n (%)
Pruritus, Total, n (%) [2, 7]: 2 (20.0) n (%)
Rash, Grade 1, n (%) [2, 7]: 4 (40.0) n (%)
Rash, Grade 2, n (%) [2, 7]: 2 (20.0) n (%)
Rash, Grade 3, n (%) [2, 7]: 0 n (%)
Rash, Total, n (%) [2, 7]: 6 (60.0) n (%)
Skin exfoliation, Grade 1, n (%) [2, 7]: 1 (10.0) n (%)
Skin exfoliation, Grade 2, n (%) [2, 7]: 0 n (%)
Skin exfoliation, Grade 3, n (%) [2, 7]: 1 (10.0) n (%)
Skin exfoliation, Total, n (%) [2, 7]: 2 (20.0) n (%)
Skin fissures, Grade 1, n (%) [2, 7]: 2 (20.0) n (%)
Skin fissures, Grade 2, n (%) [2, 7]: 1 (10.0) n (%)
Skin fissures, Grade 3, n (%) [2, 7]: 0 n (%)
Skin fissures, Total, n (%) [2, 7]: 3 (30.0) n (%)
Stomatitis, Grade 1, n (%) [2, 7]: 1 (10.0) n (%)
Stomatitis, Grade 2, n (%) [2, 7]: 1 (10.0) n (%)
Stomatitis, Grade 3, n (%) [2, 7]: 1 (10.0) n (%)
Stomatitis, Total, n (%) [2, 7]: 3 (30.0) n (%)
Vomiting, Grade 1, n (%) [2, 7]: 2 (20.0) n (%)
Vomiting, Grade 2, n (%) [2, 7]: 1 (10.0) n (%)
Vomiting, Grade 3, n (%) [2, 7]: 0 n (%)
Vomiting, Total, n (%) [2, 7]: 3 (30.0) n (%)
total AEs ([2]; all 121 patients): 1,416 AEs
AEs considered to be related to study drug ([2]; all schedules): 709 AEs
patients experiencing AEs related to study drug ([2]; all schedules, of 121): 111 patients
AEs considered to be related to study drug ([2]; schedule A): 626 AEs
patients experiencing AEs related to study drug ([2]; schedule A): 102 patients
patients with dose interruptions as a result of treatment-related AEs ([2]; schedule A): 29
AEs considered to be related to study drug ([2]; schedule B): 83 AEs
patients with dose interruptions as a result of treatment-related AEs ([2]; schedule B): 3
levels of pMAPK in skin biopsy [3]: significantly decreased
complete responses ([4]; 110 patients with at least one response evaluation): No complete responses
patients with PR ([4]; four of 110 evaluated patients, all NSCLC): 3.6%
patients with stable disease as best response ([4]; over all treatment cohorts, 110 evaluated): 44 patients
objective response to treatment (NSCLC; 4 patients with exon 19 deletions and documented T790M): None
Treatment Outcome, PD (patients) (NSCLC; [8]): 7
Treatment Outcome, PR (patients) (NSCLC; [8]): 2
Treatment Outcome, SD (patients) (NSCLC; [8]): 8
Treatment Outcome, PD (patients) (NSCLC; [9]): SD:2; PD:2
Treatment Outcome, SD (patients) (NSCLC; [9]): SD:2; PD:2
Treatment Outcome, PD (patients) (NSCLC; [10]): 2
Treatment Outcome, PR (patients) (NSCLC; [10]): 1
Treatment Outcome, SD (patients) (NSCLC; [10]): 2
Treatment Outcome, PD (patients) (NSCLC; EGFR L858R, 4 patients): 1
Treatment Outcome, SD (patients) (NSCLC; EGFR L858R, 4 patients): 3
Treatment Outcome, PD (patients) (NSCLC; EGFR mutant, Other, 2 patients): SD: 1; PD:1
Treatment Outcome, SD (patients) (NSCLC; EGFR mutant, Other, 2 patients): SD: 1; PD:1
Treatment Outcome, IND (patients) (NSCLC; [11]): 1
Treatment Outcome, PD (patients) (NSCLC; [11]): 2
Treatment Outcome, PR (patients) (NSCLC; [11]): 1
Treatment Outcome, SD (patients) (NSCLC; [11]): 7
Treatment Outcome, IND (patients) (NSCLC; [12]): 1
Treatment Outcome, PD (patients) (NSCLC; [12]): 5
Treatment Outcome, SD (patients) (NSCLC; [12]): 5
Treatment Outcome, SD (patients) (NSCLC; HER2 amplified, 2 patients): SD:2
additional patients with stable disease (SD) of ≥6 weeks duration (NSCLC; NSCLC patients): 28 patients
terminal half-life (t1/2) [5]: 59 to 85 h
